From PubChem
Lmaj promast: Leishmania major promastigote growth inhibition, primary screen; hit rate 9% among 200,000; inhibition, % at 10 µM; Leishmania major promastigotes, resazurin fluorescence viability; AID 1063, 2008; in the data active = inhibition above about 50%;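 note: promastigotes grown with compound for 44 hours at 28 °C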
Dynein transport: inhibitors of GR-EGFP nuclear translocation, primary screen, dynein cargo transport inhibitor project, imaging, high-content, 3617.4 mouse cells | test concentration mostly 20 µM; stimulated with dexamethasone, 1 µM; hits give low values | z-score, hits read low | hit rate 0.47% among 220,000;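 active = plate z-score of nuclear minus cytoplasmic receptor signal below a set negative limit, without overly bright fluorescence or cell loss, cut at about -3.5 in these data, passing the limit was not always enough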;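 note: z-score of nuclear minus cytoplasmic ring GR-EGFP intensity difference per well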
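Medium: Induction medium lacking tetracycline, stripped serum | Probe or stimulus: 1.0 µM final dexamethasone stimulus | Schedule: 48 h induction, then 1 h compound, then 30 min agonist, 37 °C | Signal: Automated 10x imaging of fixed Hoechst-stained cells | Evaluation: Per-cell GR-EGFP intensity, nucleus versus surrounding cytoplasmic ring, well-averaged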
Autophagy HCS: autophagy modulators in MEF cells, primary screen, imaging, high-content, MEF GFP-LC3 | calls only at 10 µM (by protocol) | hit rate 0.98% among 190,000 | MEF GFP-LC3 puncta imaging; test concentration mostly 10 µM;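 active = percentage of spot-positive cells more than 3 SD above its plate mean, without a fluorescence outlier flag or 80% toxicity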
MT stabilizer: microtubule stabilizers in HeLa cells, primary screen, imaging, high-content imaging; HeLa tubulin immunostaining HCS, 24 h; share of cells brighter than vehicle mean+2SD; % tubulin-high responders, % at 10 µM; hit rate 0.83% among 200,000; AID 2205, 2009;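 active = plate Z-score above 3 for both tubulin-high and condensed-nucleus cell shares, with cell loss under 80%, at 10 µM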;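 note: anti alpha tubulin signal scored within the nucleus-defined area of each cell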
b-catenin transl: modulators of beta-catenin nuclear translocation, primary screen, imaging, HeLa cells, immunofluorescence, high-content; nuclear translocation activity, % at 5 µM; hit rate 0.3% among 190,000;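 active = nuclear translocation activity above 50% at 5 µM, with a well cell count of 50 or more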;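 note: per-cell ratio of nuclear to cytoplasmic median beta-catenin stain intensity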
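test system = HeLa cells, endogenous beta-catenin | dosing = single 5 µM dose plus 0.02–20 µM confirmation series | times = compound treatment 24 h, 37°C, 5% CO2 | technique = beta-catenin immunofluorescence imaging with DAPI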
CHOP inhibitor: inhibitors of CHOP promoter induction, primary screen, cell-based, unfolded protein response, luciferase reporter; CHO-K1 CHOP-promoter luciferase, tunicamycin-induced, 15-18 h; inhibition, % at 10 µM; hit rate 3.8% among 220,000; AID 2732, 2010;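 active = compounds that reduced the stress-induced luciferase reporter signal by more than about 70% of percent inhibition, limit read from the data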
Each line names hits and unclear results; the compound was inactive in the other large screens. Only some compounds are listed: those with a hit (about 12% of all), similar ones and a draw of the others.

O=C(COc1ccc(Br)cc1CNCCCN1CCOCC1)Nc1ccccc1	Lmaj promast 91
COC(=O)C1=C(Cn2cnc3ccccc32)NC(=O)NC1c1cc(C)ccc1C (centres undefined)	none (no result: b-catenin transl)
O=C(NCc1ccccn1)C1CCN(Cc2cccc(OCc3ccccc3)c2)CC1	Lmaj promast 100
CCOC(=O)C1=C(O)/C(=C/c2cn(CC(=O)NCC3CCCO3)c3ccccc23)SC1=Nc1ccc(C)cc1 (centres undefined)	Autophagy HCS active (no result: b-catenin transl, CHOP inhibitor)
COc1ccc(NC(=S)Nc2cccc(S(=O)(=O)N3CCCCC3)c2)cc1	Lmaj promast 95.3 (no result: b-catenin transl)
Cn1c(=O)c2c(nc(CN3CCN(CCO)CC3)n2Cc2cccc3ccccc23)n(C)c1=O	Lmaj promast 99
Cc1ccc(C)c2[nH]c(=O)c(C(c3nnnn3CCc3ccccc3)N3CCOCC3)cc12 (centres undefined)	Lmaj promast 100
CCOc1ccc(NS(=O)(=O)c2cc(OCC(N)=O)c(C)cc2Cl)cc1	none
CCN(CC)C(=O)c1sc2nc(-c3cccs3)cc(-c3cccs3)c2c1N	none (no result: Lmaj promast, Autophagy HCS, MT stabilizer)
CC(C)NC(=S)N=Nc1c(O)[nH]c2ccc([N+](=O)[O-])cc12	none
CCc1ccc(NC(=S)N(CCN(C)C)C(C)c2ccncc2)cc1 (centres undefined)	none (no result: b-catenin transl)
C=C(C)C1CC=C(C)/C(=N\NC(=O)CCC(=O)Nc2ccc(C)c(C)c2)C1 (centres undefined)	CHOP inhibitor 77 (no result: Lmaj promast, Autophagy HCS, MT stabilizer)
CCn1cc(C(=O)NCC(C)C)c(=O)c2cc(F)c(N3CCN(C)CC3)cc21	none (no result: Lmaj promast, Autophagy HCS, MT stabilizer)
Cc1ccc(S(=O)(=O)C(C#N)=C2N(C)c3ccccc3N2C)cc1	Autophagy HCS active
CC(C)Cn1cnc2c(c(-c3ccccc3)c(-c3ccccc3)n2Cc2ccco2)c1=N	Lmaj promast 100, Autophagy HCS active (no result: b-catenin transl)
Cc1c(C#N)c(N=CN(C)C)c(C(=O)c2ccccc2)n1-c1ccc(Br)cc1	none (no result: b-catenin transl)
CCN(c1ccccc1)S(=O)(=O)c1ccc(C(=O)NCC(c2cccs2)N(C)C)cc1 (centres undefined)	Lmaj promast 90
O=C(N/N=C/c1ccc(OC(=O)c2ccccc2)cc1)c1ccc(CN2CCOCC2)cc1	CHOP inhibitor 71 (no result: b-catenin transl)
Cc1cccc(NC(=S)NCCC(C)C)c1	none
Cc1ccc(SCC(=O)NC(=O)NCc2ccccc2)c(C)c1	CHOP inhibitor 80.6
O=C(N/N=C/c1ccc(-c2ccccc2[N+](=O)[O-])o1)c1cncc(Br)c1	Lmaj promast 98
O=C(CCCOc1ccc(Cl)cc1Cl)N/N=C/c1ccccc1O	CHOP inhibitor 85
Cc1nn(Cc2ccccc2)c(C)c1/C=N/NC(=O)CNc1cccc(C(F)(F)F)c1	CHOP inhibitor 70
O=C(Nc1ccsc1C(=O)NC1CC1)c1ccccc1	none
Cc1ccc(OCC(O)Cn2c3ccccc3c3ccccc32)cc1 (centres undefined)	none
COc1ccc(OC)c(/C=N/N(C)c2ccccc2)c1	Lmaj promast 60, CHOP inhibitor 72 (no result: b-catenin transl)
C/C(=N\Nc1ccc(F)cc1F)c1ccc(F)cc1	none
CC(=O)Nc1c(NCC(C)C)c2ccccc2oc1=O	none (no result: b-catenin transl)
CCN1CCN(C(=S)NCCc2ccccc2)CC1	Lmaj promast 86.2 (no result: b-catenin transl)
O=C(Nc1nccs1)C1CCN(S(=O)(=O)c2c(Cl)cccc2Cl)CC1	none
Clc1ccc(-n2cccc2CN2CCc3c([nH]c4ccccc34)C2c2ccccn2)nc1 (centres undefined)	Lmaj promast 96
Cc1cc(=O)[nH]n(CCO)c1=O	none (no result: Lmaj promast, Autophagy HCS, MT stabilizer)
O=C(NCC(c1cccs1)N1CCOCC1)c1ccc(Cl)s1 (centres undefined)	MT stabilizer 54.0 (no result: b-catenin transl, CHOP inhibitor)
CC(O)CNC(=O)C1CCN(Cc2ccc(OCc3ccccc3)cc2)CC1 (centres undefined)	Lmaj promast 91
C=CCN(C(=O)CSC1=NC(=O)CN1C(C)=O)c1nc(C)c(-c2ccccc2)s1	Lmaj promast 89, CHOP inhibitor 95
Oc1[nH]c2ccccc2c1C=Nc1ccc2c(c1)OCO2	none
COc1ccccc1CNC(=O)c1cccc(NC(=O)c2ccccc2)c1	none
COCCn1nnnc1C(c1ccc(OC)c(OC)c1)N1CCN(c2nc3ccccc3s2)CC1 (centres undefined)	Lmaj promast 83 (no result: CHOP inhibitor)
CN(C(=O)c1ccccc1C(=O)OCC(=O)NCc1ccccc1)C1CCCCC1	Lmaj promast 67
C/C(N)=C(/C#N)C(=O)COC(=O)CC12CC3CC(CC(C3)C1)C2	Lmaj promast 97
O=C(N/N=C/c1cc(Cl)ccc1O)c1ccc(Br)cc1	Lmaj promast 98.6, CHOP inhibitor 79.9
OCCN1CCN(C(=S)c2ccc(Cl)c(Cl)c2)CC1	Lmaj promast 84.9
Nc1cc(-c2ccccc2)nn1Cc1ccc(Cl)cc1	none
CCOC(=O)C1=C(C)Nc2ncnn2C1/C=C/c1ccccc1 (centres undefined)	none
O=C(NC(=S)Nc1ccc(N2CCCCC2)cc1)c1cccs1	none
CN(C)S(=O)(=O)c1ccc(N2CCCC2)c(C(=O)Nc2nc3ccccc3s2)c1	none
C[C@@H]1CN(Cc2cn(C)nc2-c2cccc(Cl)c2)C[C@H](C)O1	none
Cc1cc(/C=N/NC(=O)c2ccccc2F)c(C)n1-c1ccccc1	none
O=C(Cc1ccc(-n2cccc2)cc1)NCc1cccs1	MT stabilizer 29, b-catenin transl 165 (no result: CHOP inhibitor)
O=C1C=C(O)c2cccc(O)c2C1=O	none (no result: Lmaj promast, Autophagy HCS, MT stabilizer)
O=C(CSc1nc2ccccc2c(=O)[nH]1)NCc1ccc(Cl)cc1	none (no result: b-catenin transl)
COc1ccc(CN2CCC(N(CCc3ccccc3)Cc3ccccc3)CC2)c(OC)c1	Lmaj promast 94
COCCN(C(=S)Nc1cc(C)ccc1C)C(C)c1cccnc1 (centres undefined)	Lmaj promast 95
COc1cc(OC)c(C(=O)Nc2ncn[nH]2)cc1OC	none (no result: b-catenin transl, CHOP inhibitor)
CCCOc1ccc(S(=O)(=O)NCc2ccc(OC)cc2)cc1	CHOP inhibitor 80.3
COc1ccc(S(=O)(=O)N2CCCCC2)cc1NCC(=O)Nc1ccc(C)cc1	none (no result: Lmaj promast, Autophagy HCS, MT stabilizer)
CC1(C)CC(=O)C(C2C3=C(CC(C)(C)CC3=O)Oc3ccc4ccccc4c32)C(=O)C1 (centres undefined)	CHOP inhibitor 77
Cn1ncc(N=Cc2ccc([N+](=O)[O-])cc2)c1C(=O)Nc1ccccc1	none
O=C1N[C@@H](Cc2ccccc2)C(=O)N1CCN1CCOCC1	none
O=C(CCl)Nc1ccccc1Sc1ccccc1	Lmaj promast 54.4 (no result: b-catenin transl)
CCOc1c2ccc(C(=O)NCc3ccccc3OC)cc2nn1CC	none
COc1ccc(/C(C)=N/NC(=O)CNC(=O)c2cccs2)cc1OC	none
COc1ccccc1S(=O)(=O)Cc1ccc(C(=O)N2CCN(c3cccc(Cl)c3)CC2)o1	MT stabilizer 48 (no result: CHOP inhibitor)
NCCCCN	none (no result: Lmaj promast, Dynein transport, Autophagy HCS, MT stabilizer, b-catenin transl)
Cc1cccc2cc(C(c3nnnn3Cc3ccccc3)N3CCCc4ccccc43)c(=O)[nH]c12 (centres undefined)	Autophagy HCS active, CHOP inhibitor 77 (no result: b-catenin transl)
COC(=O)c1c(C)n(-c2ccc(OC)cc2)c2ccc(O)cc12	CHOP inhibitor 74 (no result: b-catenin transl)
O=C(/C=C/c1ccc(Br)cc1)c1ccc(NC(=O)c2ccco2)cc1	Lmaj promast 88
